Here are results for 26 compounds from ChEMBL document CHEMBL4680237, “In situ click chemistry-based rapid discovery of novel HIV-1 NNRTIs by exploiting the hydrophobic channel and tolerant regions of NNIBP” (Eur J Med Chem, 2020).

Structures are written as SMILES.

Data set [1] concerns the target Human immunodeficiency virus type 1 reverse transcriptase (Human immunodeficiency virus 1) (UniProt Q72547). Kind of data set: Inhibition of HIV-1 reverse transcriptase assessed as reduction in biotin-dUTP incorporation in to cDNA chain at 0.267 uM in presence of DIG-dUTP, biotin-dUTP and dTTP measured after 1 hr by ELISA relative to control. The method in brief: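 ELISA for HIV-1 RT: enzyme with reconstituted template, DIG-dUTP, biotin-dUTP and dTTP in buffer ± inhibitor, 1 h at 37°C. Product captured on streptavidin-coated plate 2 h at 37°C, then anti-DIG-POD 1 h at 37°C, ABTS substrate, OD405. % inhibition calculated from OD with/without inhibitor and without RT.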

Data set [2] can be described thus: Selectivity index, ratio of CC50 for cytotoxicity against human MT4 cells to EC50 for antiviral activity against HIV1 RES056 infected in human MT4 cells. Type of data set: toxicity, cell-based. Particulars: read-out: Ratio CC50/EC50. An outline of the steps:
(§1)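 SI computed as CC50 in mock-infected MT-4 cells divided by EC50 against the given HIV-1 strain, both from the 5-day MTT assay.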

Data set [3] relates to Human immunodeficiency virus 1. The data set is described as follows: Antiviral activity against HIV1 RES056 infected in human MT4 cells assessed as reduction in virus-induced cell death incubated for 5 days by MTT assay. The settings on record: Human immunodeficiency virus 1, RES056, MT4, 120 h. Type of data set: functional, organism-based. The method in brief: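 MT-4 cells (6×10^5 cells/mL) infected with HIV-1 at 100-300 CCID50; serial 5-fold compound dilutions added at infection, triplicate wells. After 5 days, viability was read by MTT at 540 and 690 nm, using the median absorbance of three wells.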

The test system of data set [4] is Human immunodeficiency virus 1. Kind of data set: Antiviral activity against HIV1 3B infected in human MT4 cells assessed as reduction in virus-induced cell death incubated for 5 days by MTT assay. Type of data set: functional, organism-based. Particulars: Human immunodeficiency virus 1, 3B, MT4, 120 h. An outline of the steps: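 MT-4 cells (6×10^5 cells/mL) infected with HIV-1 at 100-300 CCID50; serial 5-fold compound dilutions added at infection, triplicate wells. After 5 days, viability was read by MTT at 540 and 690 nm, using the median absorbance of three wells. EC50 is the concentration giving 50% protection against virus cytopathic effect.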
Background: Tetrazolium assays rely on reduction of a dye to a coloured formazan, in cell work by metabolically active cells.

Data set [5] can be described thus: Cytotoxicity against human MT4 cells assessed as reduction in cell viability after 5 days by MTT assay. The settings on record: time 5 day. Format: cell-based. The method in brief:
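Mock-infected MT-4 cells (6×10^5 cells/mL) were run in parallel with serial 5-fold compound dilutions in triplicate wells. After 5 days, viability was read by MTT (540/690 nm) as the median of three wells. CC50 is the concentration reducing OD540 of the mock-infected control by 50%.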

Data set [6] can be described thus: Selectivity index, ratio of CC50 for cytotoxicity against human MT4 cells to EC50 for antiviral activity against HIV1 3B infected in human MT4 cells. Format: toxicity, cell-based. The settings on record: read-out: Ratio CC50/EC50. The method in brief:
as §1

A word on the inhibition: it is how much of the control response was suppressed. `Cc1cc(C#N)cc(C)c1Oc1nc(NCCc2cn(CC(=O)N3CCOCC3)nn2)nc2ccsc12`: in data set [1], the inhibition stood at 86.7%.
For the compound `Cc1cc(C#N)cc(C)c1Oc1nc(NC2CCN(C(=O)c3cn(CC(=O)Nc4ccccc4)nn3)CC2)nc2ccsc12`, the inhibition in data set [1] stood at 80.2%.
Broadly, the EC50 is the concentration at which the effect is half-maximal. For orientation: CC50 means the concentration that lowers cell viability or growth by half. Consider `Cc1cc(C#N)cc(C)c1Oc1nc(NC2CCN(Cc3cn(Cc4ccc(C(N)=O)cc4)nn3)CC2)nc2ccsc12`, for which the selectivity ratio in data set [2] was over 437; in data set [6], over 64100. Besides, in data set [1], the inhibition was found to be 66.6%. The figures for the EC50 in data set [3] and in data set [4] were 481 nM and 3.28 nM, respectively. Besides, the CC50 at 120 h in data set [5] is over 210000 nM.
Take `Cc1cc(C#N)cc(C)c1Oc1nc(NCCc2cn(Cc3ccc(S(N)(=O)=O)cc3)nn2)nc2ccsc12`: the inhibition in data set [1] is 72.4%.
As to `Cc1ccc(Cn2cc(CN3CCC(Nc4nc(Oc5c(C)cc(C#N)cc5C)c5sccc5n4)CC3)nn2)cc1`, the results for the selectivity ratio in data set [2] and in data set [6] were under 1 and 650, respectively. Further, in data set [1], the inhibition came out at 46.1%. Moreover, the figures for the EC50 in data set [3] and in data set [4] were over 4720 nM and 7.26 nM, respectively. In addition, the CC50 at 120 h in data set [5] was 4720 nM.
With `Cc1cc(C#N)cc(C)c1Oc1nc(NCCc2cn(Cc3ccccc3[N+](=O)[O-])nn2)nc2ccsc12`, in data set [1], the inhibition stood at 89.1%.
As for `Cc1ccccc1Cn1cc(C(=O)N2CCC(Nc3nc(Oc4c(C)cc(C#N)cc4C)c4sccc4n3)CC2)nn1`, in data set [1], the inhibition stood at 75.8%.
For the compound `Cc1cccc(Cn2cc(CCNc3nc(Oc4c(C)cc(C#N)cc4C)c4sccc4n3)nn2)c1`, the inhibition in data set [1] came to 91.8%.
Regarding `Cc1cc(C#N)cc(C)c1Oc1nc(NC2CCN(Cc3cn(CC(=O)Nc4ccc(S(C)(=O)=O)cc4)nn3)CC2)nc2ccsc12`, the selectivity ratio in data set [2] worked out at 10; in data set [6], 2970. In addition, the inhibition in data set [1] is 60.1%. In addition, the values for the EC50 in data set [3] and in data set [4] were 1990 nM and 6.66 nM, respectively. In addition, the CC50 at 120 h in data set [5] amounted to 19800 nM.
On to `Cc1cc(-c2cn(Cc3ccc(Cl)cc3)nn2)cc(C)c1Oc1nc(NC2CCN(Cc3ccc(S(N)(=O)=O)cc3)CC2)nc2ccsc12`, for which the selectivity ratio in data set [2] was under 1; in data set [6], 108. In addition, in data set [1], the inhibition is 70.8%. In addition, the EC50 in data set [3] is over 3400 nM; in data set [4], 31.3 nM. Moreover, the CC50 at 120 h in data set [5] is 3390 nM.
`Cc1cc(C#N)cc(C)c1Oc1nc(NC2CCN(Cc3cn(Cc4ccccc4C#N)nn3)CC2)nc2ccsc12`: the selectivity ratio is 6 in data set [2] and 2440 in data set [6]. Further, in data set [1], the inhibition worked out at 50.3%. Also, the results for the EC50 in data set [3] and in data set [4] were 2910 nM and 6.64 nM, respectively. In data set [5], the CC50 at 120 h came out at 16200 nM.
As to `Cc1cc(-c2cn(CCc3ccsc3)nn2)cc(C)c1Oc1nc(NC2CCN(Cc3ccc(S(N)(=O)=O)cc3)CC2)nc2ccsc12`, the selectivity ratio in data set [2] is 1.88; in data set [6], 552. Besides, the inhibition in data set [1] amounted to 72.5%. Further, the EC50 in data set [3] stood at 6190 nM; in data set [4], 21.1 nM. Besides, the CC50 at 120 h in data set [5] stood at 11700 nM.
On to `Cc1cc(C#N)cc(C)c1Oc1nc(NC2CCN(Cc3ccc(S(N)(=O)=O)cc3)CC2)nc2ccsc12`, for which the selectivity ratio in data set [2] is over 7420; in data set [6] it was over 159000. Further, the inhibition in data set [1] stood at 44%. Moreover, the EC50 in data set [3] turned out to be 30.6 nM. Moreover, the CC50 at 120 h in data set [5] is over 227000 nM.
With `Cc1cc(C#N)cc(C)c1Oc1nc(NC2CCN(C(=O)c3cn(CC(=O)N4CCOCC4)nn3)CC2)nc2ccsc12`, the inhibition in data set [1] was 71.8%.
Regarding `Cc1cc(C#N)cc(C)c1Oc1nc(NC2CCN(Cc3cn(CC(=O)N4CCOCC4)nn3)CC2)nc2ccsc12`, the values for the selectivity ratio in data set [2] and in data set [6] were over 48 and over 48500, respectively. In addition, the inhibition in data set [1] was found to be 69.7%. In addition, the EC50 was determined as 4460 nM in data set [3] and 4.38 nM in data set [4]. Further, in data set [5], the CC50 at 120 h was over 212000 nM.
With `O=C1Nc2ccc(Cl)cc2[C@@](C#CC2CC2)(C(F)(F)F)O1` [EFAVIRENZ], the EC50 in data set [4] stood at 4.7 nM. Also, the CC50 at 120 h in data set [5] was over 6380 nM.
Take `Cc1cc(C#N)cc(C)c1Oc1nc(NCCc2cn(Cc3ccccc3Cl)nn2)nc2ccsc12`: the inhibition in data set [1] turned out to be 75.6%.
Regarding `Cc1ccnc2c1NC(=O)c1cccnc1N2C1CC1` [NEVIRAPINE], the figures for the EC50 in data set [3] and in data set [4] were over 9510 nM and 163 nM, respectively. Also, the CC50 at 120 h in data set [5] is over 9510 nM. Further, the selectivity ratio in data set [6] is over 58.
For the compound `Cc1cc(-c2cn(CC(=O)N3CCCC3)nn2)cc(C)c1Oc1nc(NC2CCN(Cc3ccc(S(N)(=O)=O)cc3)CC2)nc2ccsc12`, the selectivity ratio in data set [2] amounted to 3; in data set [6], 682. Moreover, the inhibition in data set [1] was determined as 74%. Also, the concentration giving a half-maximal response (EC50) in data set [3] is 6050 nM; in data set [4], 25.8 nM. Besides, the CC50 at 120 h in data set [5] stood at 17600 nM.
Take `Cc1cc(C#N)cc(C)c1Oc1nc(Nc2ccc(C#N)cc2)nc(N)c1Br` [ETRAVIRINE]: the selectivity ratio in data set [2] was over 101; in data set [6], over 889. In addition, in data set [1], the inhibition was 32.7%. Also, the EC50 in data set [4] was 5.1 nM. The CC50 at 120 h in data set [5] is over 4590 nM.
As to `Cc1cc(C#N)cc(C)c1Oc1nc(NC2CCN(Cc3cn(Cc4ccccc4[N+](=O)[O-])nn3)CC2)nc2ccsc12`, the selectivity ratio is 7 in data set [2] and 1250 in data set [6]. The inhibition in data set [1] turned out to be 51.9%. The figures for the EC50 in data set [3] and in data set [4] were 1170 nM and 6.12 nM, respectively. Moreover, in data set [5], the CC50 at 120 h came to 7660 nM.
For the compound `Cc1cc(C#N)cc(C)c1Oc1nc(NCCc2cn(Cc3ccc(C(N)=O)cc3)nn2)nc2ccsc12`, in data set [1], the inhibition turned out to be 71.1%.
Consider `Cc1cc(C#N)cc(C)c1Oc1nc(NC2CCN(Cc3cn([C@H]4C[C@H](n5cc(C)c(=O)[nH]c5=O)O[C@@H]4CO)nn3)CC2)nc2ccsc12`, for which the selectivity ratio in data set [2] worked out at 14; in data set [6], 1800. Also, in data set [1], the inhibition amounted to 57.1%. Also, the EC50 in data set [3] stood at 10600 nM; in data set [4], 82.9 nM. For the same compound, the CC50 at 120 h in data set [5] was found to be 149000 nM.
As to `Cc1cc(C#N)cc(C)c1Oc1nc(NC2CCN(Cc3cn(Cc4ccc(C#N)cc4)nn3)CC2)nc2ccsc12`, the results for the selectivity ratio in data set [2] and in data set [6] were 6 and 525, respectively. In addition, the EC50 in data set [3] was found to be 18100 nM; in data set [4], 209 nM. Besides, in data set [5], the CC50 at 120 h is 110000 nM.
As for `Cc1cc(C#N)cc(C)c1Oc1nc(NC2CCN(Cc3cn(Cc4ccc(S(N)(=O)=O)cc4)nn3)CC2)nc2ccsc12`, the selectivity ratio in data set [2] amounted to 31; in data set [6], 3880. Also, the inhibition in data set [1] is 42%. The EC50 was found to be 670 nM in data set [3] and 5.35 nM in data set [4]. The CC50 at 120 h in data set [5] is 20700 nM.
In the case of `Cc1ccccc1Cn1cc(CN2CCC(Nc3nc(Oc4c(C)cc(C#N)cc4C)c4sccc4n3)CC2)nn1`, the inhibition in data set [1] was determined as 44.8%.
